Reference: ChEMBL document CHEMBL1909504, “New series of isoniazid hydrazones linked with electron-withdrawing substituents” (Eur J Med Chem, 2011)
Values after ≈ are worked out from the molar mass of the structure shown.

How the values were obtained:
[1] = system: Mycobacterium tuberculosis; assay: Antimycobacterial activity against Mycobacterium tuberculosis CNTC My 331/88 ATCC 27294 after 21 days; assay type: functional; conditions: CNTC My 331/88 ATCC 27294, 504 h
Method in brief: (§1)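 Sula semi-synthetic medium at 37 °C. Compounds were dissolved in DMSO (max. 5% DMSO in water) and added to the medium at 1000, 500, 250, 125, 62, 31, 16, 8, 4, 2 and 1 μmol L⁻¹. MIC was read after 7, 14 and 21 days of incubation at 37 °C. Strains came from the Czech National Collection of Type Cultures.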

Mycobacterium kansasii [2] = assay: Antimycobacterial activity against Mycobacterium kansasii CNTC My 335/80 after 7 days; assay type: functional; conditions: 168 h
Method in brief: (§2)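 MIC in Sula semi-synthetic medium at 37 °C. M. kansasii 6509/96 is a clinical isolate; M. kansasii CNTC My 235/80 comes from the Czech national collection. Compounds were dissolved in DMSO (max. 5% DMSO in water) and tested at 1000, 500, 250, 125, 62, 31, 16, 8, 4, 2 and 1 μmol L⁻¹. MIC was read after 7, 14 and 21 days.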

Mycobacterium kansasii [3] = assay: Antimycobacterial activity against Mycobacterium kansasii 6509/96 isolate after 7 days; assay type: functional; conditions: 6509/96, 168 h; method in brief: as §2
Mycobacterium kansasii [4] = assay: Antimycobacterial activity against Mycobacterium kansasii CNTC My 335/80 after 14 days; assay type: functional; conditions: 336 h; method in brief: as §2
Mycobacterium kansasii [5] = assay: Antimycobacterial activity against Mycobacterium kansasii 6509/96 isolate after 14 days; assay type: functional; conditions: 6509/96, 336 h; method in brief: as §2
Mycobacterium avium [6] = assay: Antimycobacterial activity against Mycobacterium avium CNTC My 330/88 after 21 days; assay type: functional; conditions: CNTC My 330/88, 504 h; method in brief: as §1
Mycobacterium kansasii [7] = assay: Antimycobacterial activity against Mycobacterium kansasii 6509/96 isolate after 21 days; assay type: functional; conditions: 6509/96, 504 h; method in brief: as §2
Mycobacterium kansasii [8] = assay: Antimycobacterial activity against Mycobacterium kansasii CNTC My 335/80 after 21 days; assay type: functional; conditions: 504 h; method in brief: as §2
Mycobacterium avium [9] = assay: Antimycobacterial activity against Mycobacterium avium CNTC My 330/88 after 14 days; assay type: functional; conditions: CNTC My 330/88, 336 h; method in brief: as §1
[10] = system: Mycobacterium tuberculosis; assay: Antimycobacterial activity against Mycobacterium tuberculosis CNTC My 331/88 ATCC 27294 after 14 days; assay type: functional; conditions: CNTC My 331/88 ATCC 27294, 336 h; method in brief: as §1
HepG2 = assay: Cytotoxicity against human HepG2 cells by MTT assay; assay type: cell-based
Method in brief: (§3)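 MTT viability assay in RPMI-1640 without phenol red with 10% FCS and 2 mM L-glutamine, at 37 °C and 5% CO₂. HepG2 seeded at 5×10³ cells/well; fresh human PBMC at 2.0×10⁵ cells/well. After 24 h, cells were exposed overnight in serum-free medium, then given MTT (2 mg mL⁻¹) for 4 h. Formazan dissolved in DMSO, OD540 minus OD620, compared with untreated controls. IC50 taken from dose-response curves; two independent experiments, 4–8 parallels.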

PBMC = assay: Cytotoxicity against human PBMC by MTT assay; assay type: cell-based; method in brief: as §3
[11] = Selectivity index, ratio of IC50 for human HepG2 cells to MIC for Mycobacterium tuberculosis CNTC My 331/88 ATCC 27294; assay type: functional
Method in brief: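 HepG2 human hepatoma cells in RPMI-1640 without phenol red with 10% FCS, 2 mM L-glutamine and gentamycin, at 37 °C and 5% CO₂. Seeded at 5×10³ cells/well and grown 24 h, then treated overnight in serum-free medium. Read-out was MTT (4 h), formazan dissolved in DMSO, OD540 minus OD620. IC50 was taken from dose-response curves, two experiments with 4–8 parallels. MIC was measured in Sula medium.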

[12] = Stability of compound in 0.005 M KOH buffer assessed as pseudo-first order rate constant at pH 11.7 by UV-vis spectroscopic analysis; assay type: physicochemical
Method in brief: (§4)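 Hydrolytic stability followed by diode-array UV-vis at 37 ± 0.1 °C on ca. 5×10⁻⁵ mol L⁻¹ solutions. Ionic strength was set to 1 mol L⁻¹ with KCl; buffer pH was checked with a glass electrode. Spectra recorded over 200–500 nm with time. Pseudo-first-order k_obs was fitted from the absorbance-time curve at 267 nm.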

[13] = Stability of compound in phosphate buffer assessed as pseudo-first order rate constant at pH 5.81 by UV-vis spectroscopic analysis; assay type: physicochemical; method in brief: as §4
[14] = Stability of compound in methoxyacetate buffer assessed as pseudo-first order rate constant at pH 3.35 by UV-vis spectroscopic analysis; assay type: physicochemical; method in brief: as §4
[15] = Stability of compound in 0.005 M HCl buffer assessed as pseudo-first order rate constant at pH 2.3 by UV-vis spectroscopic analysis; assay type: physicochemical; method in brief: as §4
[16] = Stability of compound in 0.01 M HCl buffer assessed as pseudo-first order rate constant at pH 2 by UV-vis spectroscopic analysis; assay type: physicochemical; method in brief: as §4
[17] = Stability of compound in 0.1 M KOH buffer assessed as pseudo-first order rate constant at pH 13 by UV-vis spectroscopic analysis; assay type: physicochemical; method in brief: as §4
[18] = Stability of compound in 0.007 M HCl buffer assessed as pseudo-first order rate constant at pH 2.16 by UV-vis spectroscopic analysis; assay type: physicochemical; method in brief: as §4
[19] = Stability of compound in 0.0005 HCl buffer assessed as pseudo-first order rate constant at pH 3.3 by UV-vis spectroscopic analysis; assay type: physicochemical; method in brief: as §4
[20] = Stability of compound in carbonate buffer assessed as pseudo-first order rate constant at pH 9.71 by UV-vis spectroscopic analysis; assay type: physicochemical; method in brief: as §4
[21] = Stability of compound in acetate buffer assessed as pseudo-first order rate constant at pH 4.55 by UV-vis spectroscopic analysis; assay type: physicochemical; method in brief: as §4
[22] = Stability of compound in imidazole buffer assessed as pseudo-first order rate constant at pH 7.23 by UV-vis spectroscopic analysis; assay type: physicochemical; method in brief: as §4
[23] = Stability of compound in TRIS buffer assessed as pseudo-first order rate constant at pH 8.92 by UV-vis spectroscopic analysis; assay type: physicochemical; method in brief: as §4
[24] = Stability of compound in 0.001 HCl buffer assessed as pseudo-first order rate constant at pH 3 by UV-vis spectroscopic analysis; assay type: physicochemical; method in brief: as §4
[25] = Stability of compound in N-Methylmorpholine buffer assessed as pseudo-first order rate constant at pH 7.86 by UV-vis spectroscopic analysis; assay type: physicochemical; method in brief: as §4

Row | Structure (SMILES) | MIC [1] | MIC (Mycobacterium kansasii [2]) | MIC (Mycobacterium kansasii [3]) | MIC (Mycobacterium kansasii [4]) | MIC (Mycobacterium kansasii [5]) | MIC (Mycobacterium avium [6]) | MIC (Mycobacterium kansasii [7]) | MIC (Mycobacterium kansasii [8]) | MIC (Mycobacterium avium [9]) | MIC [10] | other results
1 | O=C(N/N=C/Nc1cccc(O)c1)c1ccncc1 | 2 µM (≈ 0.513 µg/mL) | 250 µM (≈ 64.1 µg/mL) | 16 µM (≈ 4.1 µg/mL) | 1000 µM (≈ 256 µg/mL) | 32 µM (≈ 8.2 µg/mL) | 500 µM (≈ 128 µg/mL) | 32 µM (≈ 8.2 µg/mL) | 1000 µM (≈ 256 µg/mL) | 500 µM (≈ 128 µg/mL) | 2 µM (≈ 0.513 µg/mL) | –
2 | O=C(N/N=C/Nc1ccc(O)cc1)c1ccncc1 | 8 µM (≈ 2.05 µg/mL) | 250 µM (≈ 64.1 µg/mL) | 32 µM (≈ 8.2 µg/mL) | 500 µM (≈ 128 µg/mL) | 62.5 µM (≈ 16 µg/mL) | 500 µM (≈ 128 µg/mL) | 62.5 µM (≈ 16 µg/mL) | 500 µM (≈ 128 µg/mL) | 500 µM (≈ 128 µg/mL) | 4 µM (≈ 1.03 µg/mL) | –
3 | COc1cccc(N/C=N/NC(=O)c2ccncc2)c1 | 2 µM (≈ 0.541 µg/mL) | 250 µM (≈ 67.6 µg/mL) | 16 µM (≈ 4.32 µg/mL) | 500 µM (≈ 135 µg/mL) | 16 µM (≈ 4.32 µg/mL) | 500 µM (≈ 135 µg/mL) | 16 µM (≈ 4.32 µg/mL) | 1000 µM (≈ 270 µg/mL) | 500 µM (≈ 135 µg/mL) | 2 µM (≈ 0.541 µg/mL) | –
4 | COc1ccc(N/C=N/NC(=O)c2ccncc2)cc1 | 4 µM (≈ 1.08 µg/mL) | 250 µM (≈ 67.6 µg/mL) | 16 µM (≈ 4.32 µg/mL) | 500 µM (≈ 135 µg/mL) | 16 µM (≈ 4.32 µg/mL) | 500 µM (≈ 135 µg/mL) | 32 µM (≈ 8.65 µg/mL) | 1000 µM (≈ 270 µg/mL) | 500 µM (≈ 135 µg/mL) | 2 µM (≈ 0.541 µg/mL) | –
5 | O=C(N/N=C/Nc1cc(Cl)ccc1O)c1ccncc1 | 2 µM (≈ 0.581 µg/mL) | 125 µM (≈ 36.3 µg/mL) | 8 µM (≈ 2.33 µg/mL) | 250 µM (≈ 72.7 µg/mL) | 16 µM (≈ 4.65 µg/mL) | 500 µM (≈ 145 µg/mL) | 32 µM (≈ 9.3 µg/mL) | 250 µM (≈ 72.7 µg/mL) | 500 µM (≈ 145 µg/mL) | 2 µM (≈ 0.581 µg/mL) | IC50 (HepG2): 21.8 µM; IC50 (PBMC): 75 µM; Ratio [11]: 10.9
6 | O=C(N/N=C/Nc1ccc(Br)c(F)c1)c1ccncc1 | 1 µM (≈ 0.337 µg/mL) | 62.5 µM (≈ 21.1 µg/mL) | 8 µM (≈ 2.7 µg/mL) | 250 µM (≈ 84.3 µg/mL) | 8 µM (≈ 2.7 µg/mL) | 250 µM (≈ 84.3 µg/mL) | 16 µM (≈ 5.39 µg/mL) | 250 µM (≈ 84.3 µg/mL) | 250 µM (≈ 84.3 µg/mL) | 1 µM (≈ 0.337 µg/mL) | Activity [12]: 0.00011 s⁻¹; Activity [13]: 0.000071 s⁻¹; Activity [14]: 0.000425 s⁻¹; Activity [15]: 0.0017 s⁻¹; Activity [16]: 0.00285 s⁻¹; Activity [17]: 0.0000691 s⁻¹; Activity [18]: 0.00192 s⁻¹; Activity [19]: 0.000322 s⁻¹; Activity [20]: 0.0000445 s⁻¹; IC50 (HepG2): 162 µM; Activity [21]: 0.000114 s⁻¹; Activity [22]: 0.000013 s⁻¹; IC50 (PBMC): 326 µM; Activity [23]: 0.000055 s⁻¹; Ratio [11]: 162; Activity [24]: 0.000514 s⁻¹; Activity [25]: 0.000012 s⁻¹
7 | O=C(N/N=C/Nc1cccc(C(F)(F)F)c1)c1ccncc1 | 1 µM (≈ 0.308 µg/mL) | 125 µM (≈ 38.5 µg/mL) | 16 µM (≈ 4.93 µg/mL) | 250 µM (≈ 77.1 µg/mL) | 16 µM (≈ 4.93 µg/mL) | 1000 µM (≈ 308 µg/mL) | 32 µM (≈ 9.86 µg/mL) | 1000 µM (≈ 308 µg/mL) | 500 µM (≈ 154 µg/mL) | 1 µM (≈ 0.308 µg/mL) | –
8 | O=C(N/N=C/Nc1ccc(Cl)cc1)c1ccncc1 | 1 µM (≈ 0.275 µg/mL) | 125 µM (≈ 34.3 µg/mL) | 16 µM (≈ 4.4 µg/mL) | 250 µM (≈ 68.7 µg/mL) | 32 µM (≈ 8.79 µg/mL) | 1000 µM (≈ 275 µg/mL) | 32 µM (≈ 8.79 µg/mL) | 1000 µM (≈ 275 µg/mL) | 500 µM (≈ 137 µg/mL) | 1 µM (≈ 0.275 µg/mL) | –
9 | O=C(N/N=C/Nc1ccc(Br)cc1)c1ccncc1 | 4 µM (≈ 1.28 µg/mL) | 125 µM (≈ 39.9 µg/mL) | 32 µM (≈ 10.2 µg/mL) | 250 µM (≈ 79.8 µg/mL) | 32 µM (≈ 10.2 µg/mL) | 500 µM (≈ 160 µg/mL) | 32 µM (≈ 10.2 µg/mL) | 500 µM (≈ 160 µg/mL) | 500 µM (≈ 160 µg/mL) | 2 µM (≈ 0.638 µg/mL) | –
10 | O=C(N/N=C/Nc1cccc([N+](=O)[O-])c1)c1ccncc1 | 2 µM (≈ 0.571 µg/mL) | 125 µM (≈ 35.7 µg/mL) | 8 µM (≈ 2.28 µg/mL) | 250 µM (≈ 71.3 µg/mL) | 16 µM (≈ 4.56 µg/mL) | 500 µM (≈ 143 µg/mL) | 16 µM (≈ 4.56 µg/mL) | 500 µM (≈ 143 µg/mL) | 250 µM (≈ 71.3 µg/mL) | 2 µM (≈ 0.571 µg/mL) | –
11 | NNC(=O)c1ccncc1 [ISONIAZID] | 1 µM (≈ 0.137 µg/mL) | > 250 µM | 2 µM (≈ 0.274 µg/mL) | > 250 µM | 4 µM (≈ 0.549 µg/mL) | > 250 µM | 4 µM (≈ 0.549 µg/mL) | > 250 µM | > 250 µM | 1 µM (≈ 0.137 µg/mL) | IC50 (HepG2): > 1000 µM
